One molecule from ChEMBL document CHEMBL1149444, “Discovery of imidazo[1,2-b][1,2,4]triazines as GABA(A) alpha2/3 subtype selective agonists for the treatment of anxiety” (J Med Chem, 2006) can be followed below.

The structures appear in SMILES notation. Activity calls are given as the source filed them.

A short description of data set [1]: Volume of distribution in dog at 1 mg/kg, iv or 1 mg/kg, po. The format is ADME, organism-based, Canis lupus familiaris. Conditions: in vivo, read-out: Vdss. An outline of the steps: (§1)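 Pharmacokinetics in rat, dog or rhesus after 1 mg/kg iv and 1 mg/kg po dosing. Plasma clearance (mL/min/kg), half-life (h), volume of distribution (L/kg) and oral bioavailability (%) were derived.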

Data set [2] has as its target T1, GABA-A receptor; alpha-3/beta-3/gamma-2 (Homo sapiens, UniProt P18507+P28472+P34903).
T1 sequence (P18507 whole entry): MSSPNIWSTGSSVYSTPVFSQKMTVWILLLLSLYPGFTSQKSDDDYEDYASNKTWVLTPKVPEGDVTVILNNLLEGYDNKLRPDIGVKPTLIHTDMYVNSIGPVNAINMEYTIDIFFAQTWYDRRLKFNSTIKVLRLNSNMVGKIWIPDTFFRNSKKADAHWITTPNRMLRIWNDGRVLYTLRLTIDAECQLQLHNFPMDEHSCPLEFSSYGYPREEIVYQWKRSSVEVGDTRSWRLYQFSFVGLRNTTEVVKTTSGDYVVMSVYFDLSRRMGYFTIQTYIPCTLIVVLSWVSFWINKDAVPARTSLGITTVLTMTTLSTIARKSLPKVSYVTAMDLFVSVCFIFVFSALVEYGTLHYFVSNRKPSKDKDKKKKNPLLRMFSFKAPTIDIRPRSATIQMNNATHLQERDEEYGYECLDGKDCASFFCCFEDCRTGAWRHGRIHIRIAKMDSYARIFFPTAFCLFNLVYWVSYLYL
T1 sequence (P28472 whole entry): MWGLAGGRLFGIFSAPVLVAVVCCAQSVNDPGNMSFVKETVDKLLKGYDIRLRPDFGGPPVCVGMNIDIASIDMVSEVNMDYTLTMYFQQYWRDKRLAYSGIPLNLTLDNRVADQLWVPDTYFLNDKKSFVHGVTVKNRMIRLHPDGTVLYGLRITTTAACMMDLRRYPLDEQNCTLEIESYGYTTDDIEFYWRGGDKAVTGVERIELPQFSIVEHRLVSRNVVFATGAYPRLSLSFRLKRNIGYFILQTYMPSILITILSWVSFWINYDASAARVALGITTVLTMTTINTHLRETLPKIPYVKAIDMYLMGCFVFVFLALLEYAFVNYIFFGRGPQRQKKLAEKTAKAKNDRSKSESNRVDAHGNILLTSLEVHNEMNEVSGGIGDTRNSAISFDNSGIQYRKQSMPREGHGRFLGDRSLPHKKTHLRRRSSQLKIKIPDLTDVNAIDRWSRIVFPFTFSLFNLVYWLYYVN
T1 sequence (P34903 whole entry): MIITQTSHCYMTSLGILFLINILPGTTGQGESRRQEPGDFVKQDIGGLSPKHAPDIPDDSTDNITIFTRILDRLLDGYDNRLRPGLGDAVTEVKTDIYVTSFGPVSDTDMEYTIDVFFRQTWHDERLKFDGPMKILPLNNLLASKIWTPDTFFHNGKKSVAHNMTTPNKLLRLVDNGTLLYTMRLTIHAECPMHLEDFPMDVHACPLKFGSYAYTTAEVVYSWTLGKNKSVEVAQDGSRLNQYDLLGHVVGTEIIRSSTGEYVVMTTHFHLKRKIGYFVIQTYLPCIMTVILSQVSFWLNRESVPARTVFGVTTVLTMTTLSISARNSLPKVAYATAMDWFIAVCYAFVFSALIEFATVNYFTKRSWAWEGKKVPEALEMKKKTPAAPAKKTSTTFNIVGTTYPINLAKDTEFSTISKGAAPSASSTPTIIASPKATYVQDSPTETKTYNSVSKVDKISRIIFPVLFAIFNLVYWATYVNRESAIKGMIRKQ
As to the kind of experiment: Displacement of [3H]Ro 15-1788 from recombinant human GABAA alpha3 receptor plus beta-3-gamma-2 expressed in L(tk-) cells. In kind it is cell-based. An outline of the steps: (§2)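 Inhibition of [3H]Ro15-1788 binding to human recombinant GABAA receptors stably expressed in L(tk-) cells, alpha subunit combined with beta3 and gamma2. Six to eight test concentrations spaced in half-log units. Ki reported as geometric mean of n = 2-12.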
In general terms: Displacement assays read how much labelled ligand stays bound in the presence of the test substance.

Data set [3] can be described thus: Plasma clearance in rat at 1 mg/kg, iv or 1 mg/kg, po. In kind it is ADME, organism-based. Summed up:
(§3)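 Rat pharmacokinetics after dosing at 1 mg/kg iv and 1 mg/kg po. Plasma clearance in mL/min/kg, half-life in h and volume of distribution in L/kg.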

For data set [4], the system named is Squirrel monkey. The data set can be described thus: Sedation in squirrel monkey conditioned emotional response test at 10 mg/kg, po. The format is functional, organism-based. The arrangement: dose 10 mg/kg. The note with it: Saimiri sciureus. An outline of the steps: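 Squirrel monkeys dosed po in 0.5% methyl cellulose vehicle. Anxiolysis was read as reversal of the suppression of lever pressing caused by a light cue signalling possible electric shock. Sedation was read as the rate of lever pressing for fruit juice reward on an RPI30 schedule. n = 10-11 per group, p < 0.05 versus vehicle.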

Data set [5] addresses T2, GABA-A receptor; alpha-5/beta-3/gamma-2 (Homo sapiens, UniProt P18507+P28472+P31644).
T2 sequence (P18507 whole entry): T1 sequence (P18507 whole entry)
T2 sequence (P28472 whole entry): T1 sequence (P28472 whole entry)
T2 sequence (P31644 whole entry): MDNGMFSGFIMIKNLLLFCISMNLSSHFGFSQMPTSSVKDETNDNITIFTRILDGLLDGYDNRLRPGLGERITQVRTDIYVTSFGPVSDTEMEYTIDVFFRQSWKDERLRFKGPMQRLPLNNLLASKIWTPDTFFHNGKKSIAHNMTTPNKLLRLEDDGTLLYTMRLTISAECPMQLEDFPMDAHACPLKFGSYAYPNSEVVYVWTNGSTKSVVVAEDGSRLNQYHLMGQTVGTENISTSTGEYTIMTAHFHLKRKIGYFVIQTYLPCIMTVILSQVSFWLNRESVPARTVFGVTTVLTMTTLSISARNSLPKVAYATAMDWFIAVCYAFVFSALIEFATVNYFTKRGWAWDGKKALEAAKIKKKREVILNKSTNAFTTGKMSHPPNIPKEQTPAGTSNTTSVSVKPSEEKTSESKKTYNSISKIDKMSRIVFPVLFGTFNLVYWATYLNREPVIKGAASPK
The data set can be described thus: Displacement of [3H] Ro15-1788 from recombinant human GABAA alpha-5 receptor plus beta3gamma2 expressed in L(tk-) cells. In kind it is cell-based. Summed up:
as §2

The subject of data set [6] is Mus musculus. The data set can be described thus: Impairment in mouse rotarod assay upto 10 mg/kg, po. The format is functional, organism-based. The arrangement: dose 10 mg/kg. Summed up:
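Mouse rotarod test for sedation or myorelaxation after oral dosing up to 10 mg/kg. n = 8 per group. Significance versus vehicle at p < 0.05.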
A general note: The rotarod test checks motor coordination on a turning rod.

The nature of data set [7]: Oral bioavailability in dog at 1 mg/kg, iv or 1 mg/kg, po. In kind it is ADME, organism-based, Canis lupus familiaris. The note with it: in vivo. Summed up:
as §1

Data set [8] is filed under the species Rattus norvegicus. The data set can be described thus: Plasma concentration in rat. In kind it is ADME, organism-based. Conditions: in vivo. Summed up: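 Central benzodiazepine receptor occupancy in rat after oral dosing, measured by displacement of [3H]Ro15-1788 binding. Plasma concentration was measured at the dose giving 50% occupancy.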
Data set [9] is described as follows: Half life in rat at 1 mg/kg, […] 1 mg/kg, po. The note with it: in vivo. In kind it is ADME, organism-based. Summed up:
as §3

Data set [10] is described as follows: Half life in dog at 1 mg/kg, iv or 1 mg/kg, po. Conditions: in vivo. The format is ADME, organism-based, Canis lupus familiaris. An outline of the steps:
as §1

Consider `CC(C)(O)c1cnn2c(-c3ccc(F)c(-c4c(F)cccc4C#N)c3)cnc2n1`, for which the Vd in [1] is 1.9 L/kg. In addition, the Ki – broadly, the dissociation constant of the complex between target and ligand, obtained from inhibition or displacement – in data set [2] was 2 nM; in data set [5], 1.1 nM. In data set [3], this molecule registered a clearance of 2.4 mL/min/kg. Besides, the outcome in data set [4] and in data set [6] was inactive. Moreover, the bioavailability (in general, the share of a dose that reaches the circulation, judged against a reference dose that is usually intravenous) in [7] stood at 22%. The molecule also came in with a concentration in data set [8] of 56 nM. Also, the half-life (usually the time needed for the level to fall by half in the phase considered) in [9] is 660 min; in data set [10], 390 min.
